Assay results: ChEMBL document CHEMBL1649147, “Antistaphylococcal activity of dihydrophthalazine antifolates, a family of novel antibacterial drugs” (2009)
Converted amounts (≈) assume the structure as drawn.

Legend:
[1] = tested on: Staphylococcus epidermidis; assay: Antibacterial activity against methicillin-susceptible coagulase-negative Staphylococcus epidermidis 057 by broth macrodilution method; assay type: functional
[2] = tested on: Staphylococcus aureus; assay: Antibacterial activity against Staphylococcus aureus 145 assessed as change in MIC by agar dilution method after serial passages in the absence of antibiotic relative to control; assay type: functional
Procedure, shortened: (§1)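 After drug-selective serial passage, selected clones were passaged 10 times in antibiotic-free MHB. MICs were then redetermined, and the change is expressed as log2 dilution steps.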

[3] = tested on: Staphylococcus epidermidis; assay: Antibacterial activity against coagulase-negative Staphylococcus epidermidis 057 after 10 passages in MBH without antibiotic by agar dilution method; assay type: functional; procedure, shortened: as §1
[4] = tested on: Staphylococcus aureus; assay: Antibacterial activity against Staphylococcus aureus 145 assessed as change in MIC by agar dilution method after serial passages in presence of antibiotic relative to control; assay type: functional
Procedure, shortened: (§2)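 Serial passage under drug. Inoculum was ~1 × 10^6 CFU/ml from overnight MHA growth, in 1 ml MHB at 35°C for 24 h. Drug ranged from 4 log2 steps above to 3 log2 steps below the MIC. […] MIC change is given as log2 steps.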

[5] = tested on: Staphylococcus epidermidis; assay: Antibacterial activity against coagulase-negative Staphylococcus epidermidis 345 assessed as change in MIC by agar dilution method after serial passages in the absence of antibiotic relative to control; assay type: functional; procedure, shortened: as §1
[6] = tested on: Staphylococcus epidermidis; assay: Antibacterial activity against coagulase-negative Staphylococcus epidermidis 345 by agar dilution method; assay type: functional
Procedure, shortened: (§3)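 MICs by agar dilution on Mueller-Hinton agar following CLSI guidelines. S. aureus ATCC 29213 and E. faecalis ATCC 29212 were run as quality controls with each set, and test-strain MICs were kept only if control MICs fell within acceptable ranges.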

[7] = tested on: Staphylococcus epidermidis; assay: Antibacterial activity against coagulase-negative Staphylococcus epidermidis 051 assessed as change in MIC by agar dilution method after serial passages in presence of antibiotic relative to control; assay type: functional; procedure, shortened: as §2
[8] = tested on: Staphylococcus aureus; assay: Antibacterial activity against Staphylococcus aureus 145
[9] = tested on: Staphylococcus epidermidis; assay: Antibacterial activity against methicillin-resistant, Linezolid non-susceptible coagulase-negative Staphylococcus epidermidis 345 by agar dilution method; assay type: functional
[10] = tested on: Staphylococcus aureus; assay: Antibacterial activity against vancomycin-resistant Staphylococcus aureus VRS1 assessed as change in MIC by agar dilution method after serial passages in presence of antibiotic relative to control; assay type: functional
Procedure, shortened: (§4)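 Daily serial passage for up to 50 days at 35°C for 24 h in 1 ml MHB. […] Each transfer used 10 µl from the tube nearest the MIC (1–2 dilutions below) with the same turbidity as the drug-free control. […] MICs were measured by agar dilution, with changes given as log2 steps.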

[11] = tested on: Staphylococcus epidermidis; assay: Antibacterial activity against methicillin-susceptible coagulase-negative Staphylococcus epidermidis 051 by broth macrodilution method; assay type: functional
[12] = tested on: Staphylococcus epidermidis; assay: Antibacterial activity against coagulase-negative Staphylococcus epidermidis 051 assessed as change in MIC by agar dilution method after serial passages in the absence of antibiotic relative to control; assay type: functional; procedure, shortened: as §1
[13] = tested on: coagulase-negative staphylococci; assay: Antibacterial activity against Tmp-resistant coagulase-negative staphylococci by agar dilution method
[14] = tested on: Staphylococcus epidermidis; assay: Antibacterial activity against methicillin-resistant coagulase-negative Staphylococcus epidermidis 225 by broth macrodilution method; assay type: functional
[15] = tested on: Staphylococcus epidermidis; assay: Antibacterial activity against coagulase-negative Staphylococcus epidermidis 345 after 10 passages in MBH without antibiotic by agar dilution method; assay type: functional; procedure, shortened: as §1
[16] = tested on: Staphylococcus epidermidis; assay: Antibacterial activity against coagulase-negative Staphylococcus epidermidis 051 after 10 passages in MBH without antibiotic by agar dilution method; assay type: functional; procedure, shortened: as §1
[17] = tested on: coagulase-negative staphylococci; assay: Antibacterial activity against Tmp-susceptible coagulase-negative staphylococci by agar dilution method
[18] = tested on: Staphylococcus aureus; assay: Antibacterial activity against Staphylococcus aureus ATCC 29213 assessed as change in MIC by agar odilution method after serial passages in presence of antibiotic relative to control; assay type: functional, ATCC29213; procedure, shortened: as §2
[19] = tested on: Staphylococcus epidermidis; assay: Antibacterial activity against coagulase-negative Staphylococcus epidermidis 225 after 10 passages in MBH without antibiotic by agar dilution method; assay type: functional; procedure, shortened: as §1
[20] = tested on: Staphylococcus aureus; assay: Antibacterial activity against methicillin-resistant Staphylococcus aureus by agar dilution method; assay type: functional
Procedure, shortened: (§5)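 Agar dilution on Mueller-Hinton agar per CLSI guidelines. S. aureus ATCC 29213 and E. faecalis ATCC 29212 were run with each set, and test MICs were accepted only when the control strains fell within acceptable ranges.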

[21] = tested on: Staphylococcus aureus; assay: Antibacterial activity against methicillin-susceptible, vancomycin-intermediate Staphylococcus aureus 505 by broth macrodilution method; assay type: functional
[22] = tested on: coagulase-negative staphylococci; assay: Antibacterial activity against methicillin-resistant coagulase-negative staphylococci by agar dilution method
[23] = tested on: Staphylococcus epidermidis; assay: Antibacterial activity against coagulase-negative Staphylococcus epidermidis 197 assessed as change in MIC by agar dilution method after serial passages in presence of antibiotic relative to control; assay type: functional; procedure, shortened: as §2
[24] = tested on: Staphylococcus aureus; assay: Antibacterial activity against methicillin-susceptible Staphylococcus aureus ATCC 29213 after 50 passages by agar dilution method; assay type: functional; conditions: ATCC29213; procedure, shortened: as §4
[25] = tested on: Staphylococcus aureus; assay: Antibacterial activity against methicillin-susceptible Staphylococcus aureus by agar dilution method; assay type: functional; procedure, shortened: as §5
[26] = tested on: Staphylococcus aureus; assay: Antibacterial activity against vancomycin-resistant Staphylococcus aureus VRS1 by broth macrodilution method; assay type: functional
Procedure, shortened: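 Michigan VRSA strain, one of 12 staphylococci later used in time-kill studies. MIC was determined by broth macrodilution and reported in μg/ml.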

[27] = tested on: Staphylococcus epidermidis; assay: Antibacterial activity against coagulase-negative Staphylococcus epidermidis 057 assessed as change in MIC by agar dilution method after serial passages in the absence of antibiotic relative to control; assay type: functional; procedure, shortened: as §1
[28] = tested on: Staphylococcus epidermidis; assay: Antibacterial activity against coagulase-negative Staphylococcus epidermidis 057 by agar dilution method; assay type: functional
Procedure, shortened: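 Agar dilution MIC determined on Mueller-Hinton agar following CLSI guidelines. S. aureus ATCC 29213 and Enterococcus faecalis ATCC 29212 were run as quality controls with each set, and test MICs were accepted only when the control MICs fell within acceptable ranges. Test organism was a coagulase-negative S. epidermidis strain.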

[29] = tested on: Staphylococcus aureus; assay: Antibacterial activity against Staphylococcus aureus ATCC 43300 assessed as change in MIC by agar dilution method after serial passages in presence of antibiotic relative to control; assay type: functional; procedure, shortened: as §2
[30] = tested on: Staphylococcus aureus; assay: Antibacterial activity against methicillin-susceptible Staphylococcus aureus ATCC 29213 by broth macrodilution method; assay type: functional; conditions: ATCC29213
[31] = tested on: Staphylococcus epidermidis; assay: Antibacterial activity against coagulase-negative Staphylococcus epidermidis 057 assessed as change in MIC by agar dilution method after serial passages in presence of antibiotic relative to control; assay type: functional; procedure, shortened: as §2
[32] = tested on: Staphylococcus epidermidis; assay: Antibacterial activity against coagulase-negative Staphylococcus epidermidis 225 assessed as change in MIC by agar dilution method after serial passages in the absence of antibiotic relative to control; assay type: functional; procedure, shortened: as §1
[33] = tested on: Staphylococcus aureus; assay: Antibacterial activity against methicillin-resistant Staphylococcus aureus ATCC 43300 by broth macrodilution method; assay type: functional; conditions: ATCC43300
[34] = tested on: Staphylococcus aureus; assay: Antibacterial activity against methicillin-resistant and vancomycin-resistant Staphylococcus aureus VRS1 by agar dilution method; assay type: functional; procedure, shortened: as §5
[35] = tested on: Staphylococcus aureus; assay: Antibacterial activity against methicillin-resistant Staphylococcus aureus 507 by broth macrodilution method; assay type: functional
[36] = tested on: Staphylococcus epidermidis; assay: Antibacterial activity against methicillin-resistant, vancomycin-intermediate coagulase-negative Staphylococcus epidermidis 225 by agar dilution method; assay type: functional; procedure, shortened: as §5
[37] = tested on: Staphylococcus aureus; assay: Antibacterial activity against Tmp-susceptible coagulase-negative Staphylococcus aureus by agar dilution method; assay type: functional; procedure, shortened: as §3

Q: How did the MIC [1] turn out when COc1ncc(C2c3ccccc3C=NN2C(=O)/C=C/c2cc(Cc3cnc(N)nc3N)cc(OC)c2OC)cn1 (configuration not stated) was run?
A: 8 µg/mL (≈ 14.5 µM)

Q: And the “fold change (FC)” value [2]?
A: -4

Q: And the MIC [3]?
A: 128 µg/mL (≈ 232 µM)

Q: What about the “fold change (FC)” value [4] of the same molecule?
A: 9

Q: What about the “fold change (FC)” value [5] of the same molecule?
A: -3

Q: What about the MIC [6] of the same molecule?
A: 0.125 µg/mL (≈ 0.226 µM)

Q: What about the “fold change (FC)” value [7] of the same molecule?
A: 8

Q: What about the MIC [8] of the same molecule?
A: 0.5 µg/mL (≈ 0.905 µM)

Q: And the MIC [9]?
A: 0.125 µg/mL (≈ 0.226 µM)

Q: What about the “fold change (FC)” value [10] of the same molecule?
A: 9

Q: What about the MIC [11] of the same molecule?
A: 0.125 µg/mL (≈ 0.226 µM)

Q: And the “fold change (FC)” value [12]?
A: -2

Q: And the MIC50 [13]?
A: 0.125 µg/mL (≈ 0.226 µM)

Q: And the MIC90 [13]?
A: 0.5 µg/mL (≈ 0.905 µM)

Q: And the MIC [14]?
A: 0.25 µg/mL (≈ 0.452 µM)

Q: And the MIC [15]?
A: 2 µg/mL (≈ 3.62 µM)

Q: And the MIC [16]?
A: 16 µg/mL (≈ 29 µM)

Q: What about the MIC50 [17] of the same molecule?
A: 0.016 µg/mL (≈ 0.029 µM)

Q: What about the MIC90 [17] of the same molecule?
A: 0.03 µg/mL (≈ 0.0543 µM)

Q: What about the “fold change (FC)” value [18] of the same molecule?
A: 8

Q: And the MIC [19]?
A: 8 µg/mL (≈ 14.5 µM)

Q: What about the MIC50 [20] of the same molecule?
A: 0.03 µg/mL (≈ 0.0543 µM)

Q: And the MIC90 [20]?
A: 0.25 µg/mL (≈ 0.452 µM)

Q: What about the MIC [21] of the same molecule?
A: 0.016 µg/mL (≈ 0.029 µM)

Q: What about the MIC50 [22] of the same molecule?
A: 0.06 µg/mL (≈ 0.109 µM)

Q: And the MIC90 [22]?
A: 0.5 µg/mL (≈ 0.905 µM)

Q: What about the “fold change (FC)” value [23] of the same molecule?
A: 5

Q: What about the MIC [24] of the same molecule?
A: 8 µg/mL (≈ 14.5 µM)

Q: And the MIC50 [25]?
A: 0.03 µg/mL (≈ 0.0543 µM)

Q: And the MIC90 [25]?
A: 0.25 µg/mL (≈ 0.452 µM)

Q: What about the MIC [26] of the same molecule?
A: 1 µg/mL (≈ 1.81 µM)

Q: What about the “fold change (FC)” value [27] of the same molecule?
A: 0

Q: What about the MIC [28] of the same molecule?
A: 8 µg/mL (≈ 14.5 µM)

Q: What about the “fold change (FC)” value [29] of the same molecule?
A: 7

Q: And the MIC [30]?
A: 0.03 µg/mL (≈ 0.0543 µM)

Q: And the “fold change (FC)” value [31]?
A: 4

Q: What about the “fold change (FC)” value [32] of the same molecule?
A: -4

Q: What about the MIC [33] of the same molecule?
A: 0.03 µg/mL (≈ 0.0543 µM)

Q: And the MIC [34]?
A: 0.5 µg/mL (≈ 0.905 µM)

Q: What about the MIC [35] of the same molecule?
A: 0.06 µg/mL (≈ 0.109 µM)

Q: What about the MIC [36] of the same molecule?
A: 0.25 µg/mL (≈ 0.452 µM)

Q: What about the MIC [37] of the same molecule?
A: ≤ 0.008 µg/mL
